In ChEMBL document CHEMBL1147547, “Novel GSK-3 inhibitors with improved cellular activity” (Bioorg Med Chem Lett, 2004):
Calls of active or inactive are those of the source. The calls are words filed in the database; no cut-off is given here.

What was measured:
[1] = tested on: MDCK; assay: Cell permeation in MDCK cells; type: functional, Canis lupus familiaris
[2] = biological target: T1, Glycogen synthase kinase-3 (Homo sapiens, UniProt P49840+P49841); assay: Stimulation of glycogen synthesis in rat skeletal muscle L6 cells
[3] = biological target: T1, Glycogen synthase kinase-3; assay: Maximal glycogen synthesis in rat L6 skeletal muscle cells in response to 1 uM insulin; type: functional, cell-based
Procedure, shortened: (§1)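 Rat L6 muscle cells, with glycogen synthesis tracked as 14C-glucose incorporated into glycogen. Maximum glycogen produced by the compound is expressed as a percentage of the maximum produced by 1 µM insulin.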

[4] = biological target: T1, Glycogen synthase kinase-3; assay: Inhibition of glycogen synthase kinase-3 (GSK3-beta); type: protein assay
Procedure, shortened: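 GSK-3β (20 nM final) in HEPES pH 7.2 with 10 mM MgCl2, 0.1 mg/mL BSA, 1 mM DTT, 0.3 mg/mL heparin. Substrate 2.8 µM biotinylated phospho-primed GS peptide, with 2.5 µM ATP plus [γ-33P]-ATP. Stopped after 40 min with EDTA. Streptavidin SPA beads added and counted. Reported as pIC50.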

[5] = biological target: T1, Glycogen synthase kinase-3; assay: Maximal glycogen synthesis in rat L6 skeletal muscle cells in response to 1 uM insulin (inactive); type: functional, cell-based; procedure, shortened: as §1

T1 sequence (P49840 whole entry, looked up): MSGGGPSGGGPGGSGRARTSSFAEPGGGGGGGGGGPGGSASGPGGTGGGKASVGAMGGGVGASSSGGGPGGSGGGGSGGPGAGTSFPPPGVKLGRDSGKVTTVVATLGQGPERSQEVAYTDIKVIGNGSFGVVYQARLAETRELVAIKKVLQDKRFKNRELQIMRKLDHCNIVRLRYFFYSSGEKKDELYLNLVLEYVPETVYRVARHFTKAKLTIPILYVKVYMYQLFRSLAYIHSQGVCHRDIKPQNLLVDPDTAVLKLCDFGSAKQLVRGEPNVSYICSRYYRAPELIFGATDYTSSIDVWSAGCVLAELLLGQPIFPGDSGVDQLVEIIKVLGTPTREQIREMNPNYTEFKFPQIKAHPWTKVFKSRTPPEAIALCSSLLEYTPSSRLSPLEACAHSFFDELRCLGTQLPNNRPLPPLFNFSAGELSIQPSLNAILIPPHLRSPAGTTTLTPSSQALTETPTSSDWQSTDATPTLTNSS
T1 sequence (P49841 whole entry, looked up): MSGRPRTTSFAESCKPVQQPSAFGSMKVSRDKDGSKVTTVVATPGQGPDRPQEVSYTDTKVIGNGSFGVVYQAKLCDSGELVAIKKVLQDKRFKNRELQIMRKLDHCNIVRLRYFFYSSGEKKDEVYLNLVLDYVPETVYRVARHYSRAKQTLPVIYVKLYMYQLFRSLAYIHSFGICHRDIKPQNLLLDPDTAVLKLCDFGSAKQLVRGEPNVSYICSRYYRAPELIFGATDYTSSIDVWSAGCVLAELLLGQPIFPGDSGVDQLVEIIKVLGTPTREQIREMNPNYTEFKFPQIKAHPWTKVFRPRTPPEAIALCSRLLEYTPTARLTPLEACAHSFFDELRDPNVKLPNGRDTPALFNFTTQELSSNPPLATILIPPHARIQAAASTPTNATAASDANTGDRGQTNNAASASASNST

EC50 [2]	Max [3]	Log IC50 [4]	Max [5]	Compound	Cell permeation [1]
4000 nM	26%	-7.8		COc1cccc(-n2ncc3c(N/N=C/c4ccc(C(=O)NCCN(C)C)cc4)ncnc32)c1	1.5 ×10⁻⁶ cm/s
240 nM	54%	-8.3		CS(=O)(=O)c1ccc(/C=N/Nc2ncnc3c2cnn3-c2cccc3[nH]cnc23)cc1	6.1 ×10⁻⁶ cm/s
1880 nM	46%	-7.5		COc1cccc(-n2ncc3c(N/N=C/c4ccc(C(=O)O)cc4)ncnc32)c1	6.5 ×10⁻⁶ cm/s
310 nM	19%	-8.6		COc1cccc(-n2ncc3c(N/N=C/c4ccc(S(C)(=O)=O)cc4)ncnc32)c1 [PYRAZOLOPYRIMIDINE 2]	16.8 ×10⁻⁶ cm/s
		-8.1	inactive	COc1cccc(-n2ncc3c(N/N=C/c4ccc(F)cc4)ncnc32)c1 [GW817396X]	0.5 ×10⁻⁶ cm/s
220 nM	37%			COc1cccc(-n2ncc3c(N/N=C/c4ccncc4)ncnc32)c1 [GW784752X]	12.7 ×10⁻⁶ cm/s

The next lines start with the compound.

Compound	EC50 [2]	Max [3]	Log IC50 [4]	Max [5]	Cell permeation [1]
C(=N\Nc1ncnc2c1cnn2-c1ccccc1)/c1ccncc1	1220 nM	48%	-7		9.9 ×10⁻⁶ cm/s
CN(C)CCNC(=O)c1ccc(/C=N/Nc2ncnc3c2cnn3-c2cccc3[nH]cnc23)cc1 [PYRAZOLOPYRIMIDINE 1]	2330 nM	76%	-8.8		1.5 ×10⁻⁶ cm/s
Fc1ccc(/C=N/Nc2ncnc3c2cnn3-c2ccccc2)cc1			-6.2		0.5 ×10⁻⁶ cm/s
C(=N\Nc1ncnc2c1cnn2-c1cccc2[nH]cnc12)/c1ccncc1	110 nM	45%	-8.4		21.2 ×10⁻⁶ cm/s
Fc1ccc(/C=N/Nc2ncnc3c2cnn3-c2cccc3[nH]cnc23)cc1	230 nM	57%	-8.2		9.2 ×10⁻⁶ cm/s
CN(C)CCNC(=O)c1ccc(/C=N/Nc2ncnc3c2cnn3-c2ccccc2)cc1			-7.7		9.8 ×10⁻⁶ cm/s
O=C(O)c1ccc(/C=N/Nc2ncnc3c2cnn3-c2cccc3[nH]cnc23)cc1	2730 nM	42%	-8.3		1.7 ×10⁻⁶ cm/s
